{
  "source": "ChEMBL document CHEMBL1240369",
  "about": "“Antiviral efficacy of the novel compound BIT225 against HIV-1 release from human macrophages” (Antimicrob Agents Chemother, 2010)",
  "key": {"MDM [1]": {"system": "MDM", "assay": "Inhibition of Vpu ion channel in 0.01 MOI HIV1 Ba-L infected in 10 days differentiated human MDM cells assessed as number of gag copy", "type": "cell-based", "details": "Human immunodeficiency virus 1", "in_short": "(§1)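 MDM differentiated for 7, 10 or 14 days were infected with HIV-1 Ba-L across a range of MOIs, washed three times with PBS and cultured 7 days with 10 μM compound or equal-volume DMSO. On day 7 postinfection, supernatant RT activity was measured (and infectivity on TZM-bl cells). Cell lysates went to real-time PCR for LTR-gag DNA, normalised to albumin copies.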"}, "MDM [2]": {"system": "MDM", "assay": "Inhibition of Vpu ion channel in 0.001 MOI HIV1 Ba-L infected in 14 days differentiated human MDM cells assessed as viral inhibition by RT assay", "type": "cell-based", "parameters": "scale not given: the % may be the effect or the level left", "details": "Human immunodeficiency virus 1", "in_short": "as §1"}, "PBMC [3]": {"system": "PBMC", "assay": "Inhibition of Vpu ion channel in 0.05 MOI HIV1 NL4-3 infected in human PBMC cells assessed as viral inhibition measured at 10 uM after 7 days by […]", "details": "Human immunodeficiency virus 1"}, "MDM [4]": {"system": "MDM", "assay": "Inhibition of Vpu ion channel in 0.05 MOI HIV1 Ba-L chronically infected in 10-14 days differentiated human MDM cells assessed as viral inhibition after 5 days post treatment relative to control", "type": "cell-based", "details": "Human immunodeficiency virus 1", "in_short": "(§2)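 Chronic infection model: MDM were incubated with HIV-1 Ba-L for 3 h and left 7 days unwashed, then washed three times and given a single 10 μM dose (DMSO control). Supernatants were sampled routinely for RT activity. In the washout arm, compound was removed and cells kept drug-free for an additional 20 days.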"}, "[5]": {"assay": "Selectivity index, ratio of TC50 for human MDM cells to EC50 for HIV1 92TH001 infected in human MDM cells", "type": "toxicity, cell-based", "details": "read-out: Selectivity Index"}, "[6]": {"system": "Human immunodeficiency virus 1", "assay": "Antiviral activity against HIV1 Ba-L in human MDM assessed as inhibition integration of virus to host cell genome at 10 nM by RT assay", "type": "functional", "details": "Human immunodeficiency virus 1, Ba-L"}, "[7]": {"assay": "Inhibition of Vpu ion channel in HIV1 5705.72 in human MDM assessed as inhibition of vrius release", "parameters": "species or system Human immunodeficiency virus 1"}, "[8]": {"assay": "Inhibition of Vpu ion channel in HIV1 MDR3761 in human MDM assessed as inhibition of vrius release", "parameters": "species or system Human immunodeficiency virus 1"}, "[9]": {"assay": "Selectivity index, ratio of TC50 for human MDM cells to EC50 for HIV1 93BR029 infected in human MDM cells", "type": "toxicity, cell-based", "details": "read-out: Selectivity Index", "in_short": "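Monocytes were adherence-isolated from seronegative PBMC and differentiated in DMEM with 10% human AB serum. Cells were infected with the R5 subtype F primary isolate (PBMC-grown). Antiviral effect was taken versus DMSO-treated controls. Toxicity was measured in parallel by MTT. The index is mean TC50 divided by mean EC50, from in-house experiments, n = 3.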"}, "PM1": {"system": "PM1", "assay": "Inhibition of Vpu ion channel in 0.05 MOI HIV1 NL4-3 infected in PM1 cells assessed as viral inhibition measured at 10 uM after 7 days by […]", "details": "Human immunodeficiency virus 1"}, "[10]": {"molecular_target": "Protease (Human immunodeficiency virus 1) (UniProt Q9YQ12)", "sequence (Q9YQ12 as listed by the source)": "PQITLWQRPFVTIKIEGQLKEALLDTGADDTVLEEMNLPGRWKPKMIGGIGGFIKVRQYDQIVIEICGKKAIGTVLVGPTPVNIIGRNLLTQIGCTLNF", "assay": "Inhibition of HIV1 protease assessed as substrate cleavage by cell free assay", "in_short": "(§3)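 Cell-free fluorometric protease assay: compound (1–100 μM) was premixed with 2 μM quenched HIV-1 protease substrate 1. Background fluorescence (ex 340/em 490 nm) was read every 5 s for 5 min. HIV-1 protease was then added at 1.5% and cleavage followed for a further 5 min. LPV and EFV served as controls.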"}, "MDM [11]": {"system": "MDM", "assay": "Inhibition of Vpu ion channel in 0.001 to 3 MOI HIV1 Ba-L infected in 7-14 days differentiated human MDM cells assessed as virus inhibition rate measured after 7 days", "type": "cell-based", "details": "Human immunodeficiency virus 1", "in_short": "as §1"}, "[12]": {"molecular_target": "Protease (Human immunodeficiency virus 1) (UniProt Q9YQ12)", "assay": "Inhibition of HIV1 protease assessed as substrate cleavage at 100 uM by cell free assay", "in_short": "as §3"}, "MDM [13]": {"system": "MDM", "assay": "Inhibition of Vpu ion channel in 0.05 MOI HIV1 Ba-L chronically infected in 10-14 days differentiated human MDM cells assessed as viral inhibition after 1 day relative to control", "type": "cell-based", "details": "Human immunodeficiency virus 1", "in_short": "as §2"}, "[14]": {"system": "Human immunodeficiency virus 1", "assay": "Antiviral activity against HIV1 Ba-L in 14 days differentiated human MDM assessed as decrease in intracellular p24 level at 10 uM after 7 days by Western blot analysis", "type": "functional, organism-based", "in_short": "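Day 14 MDM were chronically infected with HIV-1 Ba-L, then given 10 μM compound or DMSO and harvested on day 28. Lysates with equal total protein (checked by β-actin) were run on a 10% polyacrylamide gel and blotted to nitrocellulose. Blots were probed with HIV-1-seropositive human serum, then HRP anti-human IgG.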"}, "[15]": {"system": "Human immunodeficiency virus 1", "assay": "Inhibition of HIV1 Vpu ion channel activity", "in_short": "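Planar lipid bilayer of POPE:POPC (50:50) in n-decane, with 50 mM KCl in 10 mM MES […] in both chambers. Synthetic Vpu peptide (150 ng) was added to cis and trans sides with stirring. K+ current appeared at −100 mV and was recorded at −40 mV, filtered at 1 kHz. Mean currents were taken over 10–30 s before and after compound (40 μM).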"}, "PBMC [16]": {"system": "PBMC", "assay": "Inhibition of Vpu ion channel in 0.05 MOI HIV1 NL4-3 infected in human PBMC cells assessed as viral inhibition measured at 5 uM after 7 days by […]", "details": "Human immunodeficiency virus 1"}, "[17]": {"assay": "Selectivity index, ratio of TC50 for human MDM cells to EC50 for HIV1 Ba-L infected in human MDM cells", "type": "toxicity, cell-based", "details": "read-out: Selectivity Index", "in_short": "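Day-14 adherence-derived MDM from seronegative donors were infected with HIV-1Ba-L for 3 h, PBS-washed thrice, and cultured in DMEM10+ with compound (10 to 0 μM; DMSO vehicle). EC50 came from nonlinear regression of day-7 supernatant RT activity as % virus control (n = 6, triplicates). TC50 came from day-7 MTT (A560, % DMSO control), range extended to 1,000 μM (n = 3). SI = TC50/EC50.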"}, "[18]": {"assay": "Selectivity index, ratio of TC50 for human MDM cells to EC50 for HIV1 92UG029 infected in human MDM cells", "type": "toxicity, cell-based", "details": "read-out: Selectivity Index"}, "PBMC [19]": {"system": "PBMC", "assay": "Inhibition of Vpu ion channel in 0.05 MOI HIV1 NL4-3 infected in human PBMC cells assessed as viral inhibition measured after 7 days by […]", "details": "Human immunodeficiency virus 1"}, "MDM [20]": {"system": "MDM", "assay": "Inhibition of Vpu ion channel in 0.05 MOI HIV1 Ba-L chronically infected in 7-14 days differentiated human MDM cells assessed as viral inhibition at 10 uM after 7 days post treatment measured after 20 days drug washout period", "type": "cell-based", "details": "Human immunodeficiency virus 1", "in_short": "as §2"}, "MDM [21]": {"system": "MDM", "assay": "Inhibition of Vpu ion channel in 0.05 MOI HIV1 Ba-L infected in 10 days differentiated human MDM cells assessed as number of gag copy", "type": "cell-based", "details": "Human immunodeficiency virus 1", "in_short": "as §1"}, "[22]": {"system": "Human immunodeficiency virus 1", "assay": "(§4) Inhibition of Vpu ion channel in HIV1 Ba-L in human MDM assessed as inhibition of vrius release", "in_short": "(§5)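 Day 14 MDM were infected with HIV-1 Ba-L for 3 h, washed three times and cultured with compound from 10 to 0 μM (0 μM containing matched DMSO). Day 7 supernatants were assayed for RT activity and converted to percent of virus control. EC50 came from nonlinear regression; n = 6 experiments, each in triplicate.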"}, "[23]": {"assay": "as §4", "parameters": "species or system Human immunodeficiency virus 1", "in_short": "as §5"}, "[24]": {"assay": "Cytotoxicity against human TZM-bl cells assessed as cell viability up to 20 uM by MTT assay", "type": "cell-based"}},
  "note": "Active and inactive are the calls of the source. The rule behind the calls is not given here.",
  "data": [
    {"molecule": "Cn1cc(-c2cccc3cc(C(=O)NC(=N)N)ccc23)cn1", "values": [
      {"measurement": "Activity", "setting": "MDM [1]", "value": 1380},
      {"measurement": "Activity", "setting": "MDM [2]", "value": 77, "unit": "%"},
      {"measurement": "inhibition", "setting": "PBMC [3]", "value": 56.8, "unit": "%"},
      {"measurement": "inhibition", "setting": "MDM [4]", "value": 91.5, "unit": "%"},
      {"measurement": "selectivity ratio", "setting": "[5]", "value": 140},
      {"measurement": "inhibition at 0.01 µM", "setting": "[6]", "value": 99, "unit": "%"},
      {"measurement": "EC50", "setting": "[7]", "value": 5.1, "unit": "µM"},
      {"measurement": "EC50", "setting": "[8]", "value": 5.1, "unit": "µM"},
      {"measurement": "selectivity ratio", "setting": "[9]", "value": 111},
      {"measurement": "inhibition", "setting": "PM1", "value": 21, "unit": "%"},
      {"measurement": "Activity", "setting": "[10]", "value": "inactive"},
      {"measurement": "Activity", "setting": "MDM [11]", "value": "Active"},
      {"measurement": "Activity", "setting": "[12]", "value": "inactive"},
      {"measurement": "inhibition", "setting": "MDM [13]", "value": 60.7, "unit": "%"},
      {"measurement": "Activity", "setting": "[14]", "value": "Active"},
      {"measurement": "Activity", "setting": "[15]", "value": 40, "unit": "µM"},
      {"measurement": "inhibition", "setting": "PBMC [16]", "value": 25.7, "unit": "%"},
      {"measurement": "selectivity ratio", "setting": "[17]", "value": 126},
      {"measurement": "selectivity ratio", "setting": "[18]", "value": 14},
      {"measurement": "inhibition", "setting": "PBMC [19]", "value": 95.8, "unit": "%"},
      {"measurement": "Activity", "setting": "MDM [20]", "value": "inactive"},
      {"measurement": "Activity", "setting": "MDM [21]", "value": "Active"},
      {"measurement": "Activity", "setting": "[22]", "value": "Dose-dependent effect"},
      {"measurement": "EC50", "setting": "[23]", "value": 2.25, "unit": "µM"},
      {"measurement": "Activity", "setting": "[24]", "value": "Non-toxic"}
    ]}
  ]
}
